Assay [1] in a line: S. cerevisiae growth inhibition in permissive medium (OD615), pilot counter-assay for S. cerevisiae lifespan shortening project, permissive growth control (AID 705;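 active = growth inhibition above 25% in both replicates, a cutoff set 3 SD above the mean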). Particulars: OD615, 24 h, at 10 µM, hits give high values. The method, boiled down:
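Test system: Saccharomyces cerevisiae strain carrying genetically modified DeaD replicative-lifespan system; buffer or medium: SC raffinose/galactose permissive medium; dosing: one dose 10 µM, DMSO 0.25% final; times: 24 h exposure, 30 °C; measured by: OD at 615 nm; read-out basis: growth inhibition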

Assay [2] is described as follows: S. cerevisiae growth inhibition in restrictive medium, OD615, pilot screen, restrictive growth control, yeast lifespan reduction project (AID 706;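 active = growth inhibition above a set limit, 3 SD over mean compound inhibition, in both replicates, cut at about 43% in these data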;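 note: modified DeaD lifespan yeast strain shifted to restrictive glucose medium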). Particulars: OD615, 48 h, at 10 µM, hits give high values. A digest of the protocol: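 material = engineered S. cerevisiae DeaD strain | buffer or medium = glucose-based CSMM-D restrictive medium | dosing = one concentration, 10 µM final, 0.25% DMSO | schedule = 4 h pre-growth plus 48 h compound exposure, 30 °C | detection = OD615 absorbance reading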

Assay [3] can be described thus: doxorubicin toxicity protection in MRP-1 cells – H69AR cells, CellTiter-Glo, duplicate, MRP-1 activator project, pilot screen (AID 807;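 active = viability increase at or above a cutoff of the median across tested compounds plus 3 SD, cut at about 8.5% in these data, passing the limit was not always enough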;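 note: compound pretreatment 18-22 h then 72 h combined with doxorubicin; 0% = doxorubicin alone and 100% = vehicle without doxorubicin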). The settings on record: H69AR viability with doxorubicin, CellTiter-Glo luminescence; at 10 µM; hits give high values. (In ATP-based viability assays light output follows the ATP content of the culture.)
Assay [4] is described as follows: viability of HCT116 without oncogenic beta-catenin – human colon tumor cells, pilot screen (AID 823;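 active = cell viability at or below a set limit in both duplicate runs, the limit being the all-compound median minus 4 SD, cut at about 23% in these data, passing the limit was not always enough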;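 note: 0% = wells killed by 20 µM Hyamine and 100% = untreated DMSO cell wells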). The settings on record: HCT116 beta-catenin knockout viability, CellTiter-Glo, 60 h; at 10 µM; hits give low values.
The nature of assay [5]: viability of PTEN-null HCT116 cells – cell-based, HCT116 clonal line, CellTiter-Glo, pilot screen (AID 824;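 active = viability at or below 27.92% in each of two runs, the all-compound median minus 4 SD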;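 note: 0% = 20 µM Hyamine control and 100% = vehicle cell control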). The settings on record: HCT116 PTEN-deleted viability, 60 h, at 10 µM, hits give low values.
Assay [6] is described as follows: RAM pathway blockade in budding yeast – dse1pr::URA3 reporter, 5-FOA selection, pilot screen (AID 869).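 Note: 0% = DMSO wells with no growth and 100% = 10 µM 1-NA-PP1 with full growth; RAM network block rescues cells from 5-FOA so hits raise OD615 growth.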 The settings on record: S. cerevisiae dse1pr::URA3 5-FOA growth, OD615, 2 d; at 10 µM; hits give high values; strain carries analog-sensitive mutant Cbk1 kinase.
A short description of assay [7]: RAM signaling pathway blockade in yeast – S. cerevisiae, Pdr1DBD-CYC8 efflux-inhibited sensitized strain, primary screen (AID 1298;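 active = RAM network inhibition above 8.4% in each of two replicates, 3 SD over the compound average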;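 note: 0% = DMSO untreated cells without growth and 100% = 10 µM 1-NA-PP1 full growth; higher means more yeast growth rescued from 5-FOA killing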). The settings on record: S. cerevisiae cbk1-as DSE1-URA3 strain, 5-FOA growth OD615, 2 d; at 50 µM; hits give high values.

A number with no mark means an inactive call. Results filed as inconclusive are left out. The source made the active and inactive calls.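 Rule for the calls, unless noted: active = inhibition over a set limit, the all-compound mean plus 3 SD, in both replicate runs; inconclusive = over that limit in just one replicate run; inactive = at or under that limit in both runs.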

The viability is a read-out of living cells in per cent, often relative to untreated cells. A word on the inhibition: it is the relative decrease from the control value, in per cent.

Take `Cc1csc(NC(=O)C2CCCN(S(=O)(=O)c3cccnc3)C2)n1` (stereo not drawn): the growth inhibition in assay [1] is -7.25%; in assay [2], 1.94%. Further, the viability increase in assay [3] was -0.73%. Moreover, the viability is 104% in assay [4] and 101% in assay [5]. Further, the inhibition in assay [6] was 1.59%. For the same compound, in assay [7], the RAM network inhibition is 4.94%.

Turning to `CCc1ccccc1NC(=O)c1cc(-c2cccc(O)c2)on1`, the figures for the growth inhibition in assay [1] and in assay [2] were -21.2% and -5.59%, respectively. In addition, the viability increase in assay [3] was -1.49%. Moreover, the viability in assay [4] was 98%; in assay [5], 96%. Also, the inhibition in assay [6] was 4.72%. Further, the RAM network inhibition in assay [7] was 8.2%.

`COc1ccc(C(=O)NCCSCc2ccco2)cc1OC`: the growth inhibition in assay [1] is -9.5%; in assay [2], 5.73%. Besides, the viability increase in assay [3] was -4.86%. For the same compound, the viability was 98.2% in assay [4] and 95.6% in assay [5]. For the same compound, the inhibition in assay [6] is 1%. In assay [7], the RAM network inhibition is 5.47%.

Regarding `O=C(NCc1cn2ccsc2n1)c1c(F)cccc1Cl`, the growth inhibition in assay [1] is -10.2%; in assay [2], -8.81%. Also, the viability increase in assay [3] is 1.01%. The viability is 107% in assay [4] and 99.6% in assay [5]. Further, the inhibition in assay [6] was 0.93%. Besides, the RAM network inhibition in assay [7] is 2.61%.

As for `COc1cccc2c(=O)n(CC(=O)NC3CCCCC3)ccc12`, the growth inhibition in assay [1] was 0.435%; in assay [2], -6.59%. In addition, in assay [3], the viability increase is -1.27%. Moreover, the viability was 103% in assay [4] and 90.3% in assay [5]. In addition, the inhibition in assay [6] is 1.58%. For the same compound, in assay [7], the RAM network inhibition is 4.45%.

For the compound `Cc1ccc(-c2nc(CS(=O)CC(=O)NCCC(C)C)c(C)o2)cc1` (stereo not drawn), the growth inhibition in assay [1] is -6.7%; in assay [2], -1.91%. In addition, in assay [3], the viability increase was -0.71%. The viability in assay [4] is 92.2%; in assay [5], 95.8%. Further, the inhibition in assay [6] is 1.14%. In assay [7], the RAM network inhibition was 3.42%.

Consider `CCc1cccc(OCCCCNCCOC)c1`, for which the growth inhibition in assay [1] is -2.16%; in assay [2], -11.6%. In assay [3], the viability increase is -0.86%. Also, the viability in assay [4] is 89.1%; in assay [5], 99.3%. Besides, the inhibition in assay [6] is 2.08%. Also, the RAM network inhibition in assay [7] was -0.32%.

Turning to `Cc1ccc(S(=O)(=O)n2ccnc2)cc1C`, the growth inhibition in assay [1] is -7.98%; in assay [2], -8.12%. In assay [3], the viability increase is -0.49%. In addition, the viability in assay [4] is 96.1%; in assay [5], 88.9%. Further, the inhibition in assay [6] is 1.86%. Further, the RAM network inhibition in assay [7] is 2.35%.

On to `Cc1nn(Cc2ccc(Cl)c(Cl)c2)c(C)c1NC(=O)c1cc(C2CC2)on1`, for which the growth inhibition in assay [1] was -10.7%; in assay [2], 1.77%. Moreover, in assay [3], the viability increase was 1.41%. Moreover, the viability in assay [4] was 79%; in assay [5], 84.7%. Besides, the inhibition in assay [6] was 0.125%. Also, the RAM network inhibition in assay [7] was 2.79%.

`CC(=O)Nc1cc(NC(C)=O)c(CC(C)C)s1`: the growth inhibition was -6.92% in assay [1] and 2.99% in assay [2]. Moreover, the viability increase in assay [3] is -0.12%. The viability was 94.9% in assay [4] and 101% in assay [5]. The inhibition in assay [6] was 0.44%. For the same compound, in assay [7], the RAM network inhibition was 2.34%.

Turning to `CCN1CCN(C(=O)c2cc3c(=O)oc4ccc(C)cc4c3s2)CC1`, the growth inhibition in assay [1] is -12.6%; in assay [2] it was -16.2%. For the same compound, the viability increase in assay [3] is -2.18%. Further, the viability in assay [4] is 102%; in assay [5] it was 93.7%. The inhibition in assay [6] was 0.905%. In addition, the RAM network inhibition in assay [7] is 1.3%.

As for `Cc1ccc(S(=O)(=O)N2CCN(C(=O)CN3CCCC3)C2)cc1`, the growth inhibition in assay [1] is -15.1%; in assay [2] it was -11.2%. Further, in assay [3], the viability increase is -0.87%. Besides, the viability in assay [4] is 92.4%; in assay [5] it was 100%. For the same compound, the inhibition in assay [6] was 1.62%. Further, the RAM network inhibition in assay [7] is 8.99%.

On to `CSCCC1(C(=O)O)NC(c2ccccc2O)C2C(=O)N(C(C)C)C(=O)C21` (stereo not drawn), for which the figures for the growth inhibition in assay [1] and in assay [2] were 2.37% and 11.6%, respectively. Also, the viability increase in assay [3] is -1.09%. The viability is 102% in assay [4] and 94.7% in assay [5]. Further, in assay [6], the inhibition is 0.875%. The RAM network inhibition in assay [7] was 3.49%.

`O=C(NC1=NCCS1)C1CC2CCC1C2` (stereo not drawn): the growth inhibition is 7.66% in assay [1] and 6.69% in assay [2]. Besides, the viability increase in assay [3] is -2.34%. Besides, the results for the viability in assay [4] and in assay [5] were 99.1% and 97.1%, respectively. In assay [6], the inhibition is 1.96%. Besides, the RAM network inhibition in assay [7] was 3.02%.

As to `COc1cc(OC)cc(-c2cc3nc(C)c(CCC(=O)O)c(C)n3n2)c1`, the growth inhibition in assay [1] was 0.5%; in assay [2] it was -1.06%. Moreover, the viability increase in assay [3] is -2.31%. Further, the viability in assay [4] and in assay [5] was 96.6% throughout. Further, the inhibition in assay [6] is 0.805%. The RAM network inhibition in assay [7] was 1.56%.

For `C=CCNC(=O)C1CC(=O)N(c2ccc(C)cc2)C1` (stereo not drawn), the growth inhibition was -10.6% in assay [1] and -4.72% in assay [2]. The viability increase in assay [3] is -3.08%. For the same compound, the viability was 93.9% in assay [4] and 86.1% in assay [5]. The inhibition in assay [6] was 0.995%. Also, the RAM network inhibition in assay [7] is 4.77%.

For the compound `CC1CCN(CCCNC(=O)c2cc3c(=O)n(C)c4ccccc4c3n2C)CC1`, the growth inhibition in assay [1] was 0.225%; in assay [2] it was -4.35%. Also, in assay [3], the viability increase was -5.04%. Besides, the viability in assay [4] is 43.1%; in assay [5], 50%. Also, the inhibition in assay [6] was -0.26%. For the same compound, the RAM network inhibition in assay [7] was 1.43%.

As for `CC(=O)C1C(c2ccc(O)cc2)NC(=O)NC1(O)C(F)(F)F` (stereo not drawn), the growth inhibition in assay [1] was -15.9%; in assay [2], -25.1%. The viability increase in assay [3] is -1.41%. The viability in assay [4] was 102%; in assay [5], 98.7%. Besides, in assay [6], the inhibition is 2.78%. The RAM network inhibition in assay [7] was 4.56%.

Regarding `Cc1ccsc1C1C2=C(CC(C)(C)CC2=O)Nc2ncnn21` (stereo not drawn), the growth inhibition in assay [1] is -13.7%; in assay [2], 11.9%. Also, in assay [3], the viability increase is -4.49%. Moreover, the viability in assay [4] is 101%; in assay [5], 102%. The inhibition in assay [6] is 1.98%. Also, in assay [7], the RAM network inhibition was 4.28%.

`CC1CC(C)CN(S(=O)(=O)c2cccc3cccnc23)C1` (stereo not drawn): the figures for the growth inhibition in assay [1] and in assay [2] were -4.23% and -6.44%, respectively. The viability increase in assay [3] is -4.51%. Also, the viability in assay [4] was 87.9%; in assay [5] it was 94.9%. The inhibition in assay [6] was -0.45%. Moreover, the RAM network inhibition in assay [7] was 1.83%.

For the compound `COc1ccc(C2CC(C(F)(F)F)n3nc(C(=O)O)c(Cl)c3N2)cc1OC` (stereo not drawn), the growth inhibition was -2.51% in assay [1] and -1.92% in assay [2]. Further, the viability increase in assay [3] is 0.25%. In addition, the values for the viability in assay [4] and in assay [5] were 105% and 97.6%, respectively. For the same compound, the inhibition in assay [6] was 0.77%. Also, the RAM network inhibition in assay [7] was 2.86%.

On to `S=c1[nH]nc(-c2ccncc2)n1Cc1ccccc1`, for which the results for the growth inhibition in assay [1] and in assay [2] were -4.1% and -9.11%, respectively. Also, the viability increase in assay [3] is -1.9%. In addition, the results for the viability in assay [4] and in assay [5] were 100% and 93.7%, respectively. In addition, the inhibition in assay [6] is 0.265%. In addition, the RAM network inhibition in assay [7] was 1.95%.

Regarding `CCOc1ccc(Cn2nnc(C(=O)NCCc3ccccc3)c2N)cc1`, the growth inhibition in assay [1] was 1.4%; in assay [2], 2.79%. The viability increase in assay [3] was 10.7% (active). Besides, the viability was 96.9% in assay [4] and 89.9% in assay [5]. Besides, the inhibition in assay [6] was 2.5%. Besides, the RAM network inhibition in assay [7] is 4.53%.

As to `CCOc1ccc2nc(NC(=O)Nc3cccs3)sc2c1`, the figures for the growth inhibition in assay [1] and in assay [2] were -10.4% and -19.9%, respectively. Also, the viability increase in assay [3] is -3.88%. The viability in assay [4] is 40.1%; in assay [5], 31.6%. In assay [6], the inhibition was 1.08%. Also, the RAM network inhibition in assay [7] is 0.79%.

These data come from PubChem BioAssay.
